In ChEMBL document CHEMBL4513216, “Probing the Open Global Health Chemical Diversity Library for Multistage-Active Starting Points for Next-Generation Antimalarials” (ACS Infect Dis, 2020):

Test: Toxicity liver stage against HepG2, at 10uM
Format: cell-based
Parameters: test concentration 10 uM, cell line HepG2-A16-CD81EGFP
Conditions: human, HepG2-A16-CD81EGFP cells; read-out: INHIBITION
Summary of the method: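 Uninfected HepG2-A16-CD81EGFP cells, 3 × 10^3 per well, 1536-well, plated on prespotted compound at 10 μM final, parasite-free screening media added to match infected plates; puromycin 10 μM positive, DMSO 0.5% negative; run in parallel with 48 h PbLuc assay at 37 °C, 5% CO2; viability by CellTiter-Glo luminescence, normalized to controls.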

SMILES | cytotoxicity at 10 µM [%]
Cn1ccnc1CCNS(=O)(=O)c1cccnc1 | 10.7
CC(C)(C)c1cn(C[C@H]2CC3CCN2C[C@@H]3C(=O)NC2CC2)nn1 (stereo not given in full) | 9.46
CC(=O)N1N=C(c2ccccc2)OC1C(=O)N(C)CCc1ccccc1 (stereo not given) | 3.54
OC[C@@H]1[C@@H](c2ccccc2)CN2CCN(c3ccccn3)C[C@H]12 | -0.53
COc1ccc2nnc(CCCC(=O)Nc3nc4c(s3)CCC4)n2n1 | -5.01
O=C1CSC(C(F)(F)F)c2c(O)nn(C3CCCCC3)c2N1 (stereo not given) | -45.7
CC1CCN(C(=O)CSc2nc3c(cnn3CCO)c(=O)[nH]2)CC1 | 7.98
Cc1ccnc(OCC(=O)N2CCCC2)n1 | -10.2
COc1ccc(F)cc1S(=O)(=O)N1CCC(Oc2ccc(Cl)cn2)CC1 | 8.05
CN(CC1CC1)c1ccc2ccc(C(=O)NCCc3ccccc3)cn12 | -1.83
CN(C)C(=O)N1CC2(CCN(S(=O)(=O)C3CC3)CC2)c2ccccc21 | -110
COCc1cncc2c1CCN(C(=O)c1ccsc1)C2 | 2.43
Cc1nocc1C(=O)N1CCCC2(CCN(c3cnn(C)c3)C2=O)C1 (stereo not given) | 2.43
COCCn1ccc2c(cnc3nc(SC)nn32)c1=O | -17.4
O=C(NC1CCCC1)N1CCCCC1c1nc(C2CC2)no1 (stereo not given) | -9.52
Cc1nn(C)c2cnn(Cc3ccc(C(=O)NCC4CC4)o3)c12 | 6.06
Cc1nc(NCCc2ccccc2)cc(C(=O)N2CCOCC2)n1 | -3.01
CCn1ccc(C(=O)NCCCN2CCOCC2)n1 | -7.9
Cc1ccccc1S(=O)(=O)N(C)[C@@H]1CC[C@@H](n2ccnc2C)[C@@H]1O | -1.07
O=S(=O)(c1cn[nH]c1)N1CCC(O)(CN2CCOCC2)C1 (stereo not given) | 2.5
O=C(c1ccncc1)N1CCCC(C2=Nc3ccccc3S(=O)(=O)N2)C1 (stereo not given) | 4.26
COCC(=O)N1CCOC(c2cccc(-c3cncnc3)n2)C1 (stereo not given) | 0.109

SMILES | cytotoxicity at 10 µM [%]
Cc1ccccc1-c1cncc(C2CCN(CCO)CC2)n1 | -1.61
CC(=O)N1CCCCC1c1nc2c(c(NC3CCCC3)n1)CN(C)CC2 (stereo not given) | -13
CN(CCC(=O)N1CCCC(Cc2cccnc2)C1)Cc1cccnc1 (stereo not given) | -9.41
CC(=O)N1CCCCC1c1nc(N)ncc1-c1ccccc1 (stereo not given) | -0.233
O=C(NCCCn1ccnc1)C1COCC(=O)N1Cc1ccccc1 (stereo not given) | 12.3
Cc1ccc(C2CN(CCS(C)(=O)=O)CCO2)c(C)c1 (stereo not given) | 3.03
CCOCCC(=O)NCCNc1nccc(C(F)(F)F)n1 | 2.88
c1csc(N2CCN(c3ncnc4sccc34)CC2)n1 | 34.6
COc1cc(CNc2cc(-c3ccoc3C)nn2CCO)ccc1F | -14.6
C[S+]([O-])c1ccc(CNc2ccc(F)cc2OC(F)F)cc1 (stereo not given) | 0.752
CC(C)CN(C(=O)Nc1cccc(C(=O)N(C)C)c1)C1CC1 | -15.2
NS(=O)(=O)N1CCc2ccc(NC(=O)CCc3ccncc3)cc21 | 2.68
O=C(c1ccc(-n2ccnc2)nn1)N1CCCCC1Cn1cccn1 (stereo not given) | -4.49
COc1ccc(CN2CCN(CCn3ccnc3)CC2)cc1F | -8.88
Cc1c(C(=O)N(C)CC(C)O)sc2nc(C(F)(F)F)ccc12 (stereo not given) | -0.943
CC(C)c1noc(CN(C)C(c2ccc(F)cc2)c2cccnc2)n1 (stereo not given) | 5.66
CC(=O)N(C)c1nc(CN2CCN(c3nccs3)CC2)cs1 | -12.5
O=C(Nc1cc(CSCCO)ccn1)c1ccc(Cl)o1 | -7.76
CCN(C(=O)C1Cc2cc(Cl)ccc2O1)C1CC1 (stereo not given) | 10.1
CN(C)S(=O)(=O)c1ccc(CN2CCC(c3ccccc3)C2)o1 (stereo not given) | 17.5
CCCc1nc(C(C)(C)NC(=O)c2ccnn2C)no1 | -10.5
Cc1ccc(CNCCOc2ccc(S(C)(=O)=O)cc2)cc1 | -9.12

SMILES | cytotoxicity at 10 µM [%]
Cn1nnc2cc(C(=O)N3CCCC3Cc3ccccc3)ccc21 (stereo not given) | -14.7
Cn1ccnc1CN1CCc2c(COCC3CC3)nn(C)c2C1 | 8.68
Cc1ccc2c(c1)C(N1CCOCC1)CC21CCNCC1 (stereo not given) | -116
CN1CCC(CO[C@H]2CN(C(=O)c3cccn3C)[C@@H]3COC[C@H]23)CC1 | -109
O=C(c1cscn1)N1CCc2ncc(Cn3cncn3)n2CC1 | -68.9
O=C(c1ccnnc1)N1CCc2ncnc(C3CCOC3)c2CC1 (stereo not given) | -77.5
CN1CCN(CC2CC2)C(=O)c2cnc(N3CC[C@@H](O)C3)nc21 | 2.19
CN(C)CC(=O)Nc1ccc(C(=O)N(C)CCc2cn[nH]c2)cc1 | 2.2
CC(C)CN(Cc1ccccn1)Cc1ccccc1C(=O)O | 2.51
Nc1cc(C(=O)N2CCC(Oc3cccc(C(F)(F)F)c3)CC2)ccn1 | -7.03
CCS(=O)(=O)c1ncc(CN2CCN(C)CC2)n1CCc1ccccc1 | 2.44
Cc1nn(C)cc1C(=O)N1CCCn2nc(CN3CC[C@H](F)C3)cc2C1 | -7.88
CCC1CN(C(=O)c2cc(C(C)=O)c(C)[nH]c2=O)CCN1C(C)C (stereo not given) | 6.03
CCn1ccnc1CN(C)Cc1nc(Cc2cccc(F)c2)no1 | -4.44
Cc1nc(CN2C[C@@H](NS(=O)(=O)N(C)C)[C@H](C(C)C)C2)cs1 | -6.04
COCc1ncc(CN2CCN(C)C(=O)C2C)cn1 (stereo not given) | 1.31
c1cncc(OCCCNC2COc3ccccc3C2)c1 (stereo not given) | -7.84
c1cc(CN2CCC(CCn3cccn3)CC2)cc(Cn2cccn2)c1 | -1.58
CN(CCN1CCCCC1=O)Cc1cc2cc3c(cc2[nH]c1=O)OCO3 | -6.21
O=C(c1cccnc1)C1CCCN(c2nnc(C3CC3)o2)C1 (stereo not given) | 6.59
Cc1cc(C)nc(CCNc2nccc(CCC(F)(F)F)n2)n1 | -114
CC(Nc1ncnc2sccc12)c1cnn(C)c1 (stereo not given) | -2.63

SMILES | cytotoxicity at 10 µM [%]
Cc1nsc(NC(=O)NC2(CN3CCOCC3)CCCC2)n1 | 3.89
CC1CCC(NCCCN2CCOCC2)CC1 (stereo not given) | -6.58
CN1CCN(C(=O)c2cn3ccsc3n2)[C@H]2CS(=O)(=O)C[C@H]21 | -1.27
Cc1nc(N)ncc1C(=O)N1CCCC(CCc2ccc(F)c(F)c2)C1 (stereo not given) | -4.51
COCCNC(=O)c1cnc(C)nc1C | 24.5
Cn1cc(CN(CC2(O)CNCCOC2)C2CCCCC2)cn1 (stereo not given) | 3.09
CC(Cn1ccnc1)NC1CCN(Cc2cccc(O)c2)CC1 (stereo not given) | -4.21
Cc1cc(C(F)(F)F)nc(CNC(=O)CCC2CCCCN2C)n1 (stereo not given) | -59
CC(C)n1cnnc1CN(C)C(=O)c1cnn2ccccc12 | 1.31
COCc1ncc(CN(CCN(C)C)Cc2ccc(C)s2)cn1 | -57.1
CCOC(=O)N1CCN(C(=O)c2ccc3ccn(C)c3c2)CC1 | -6.57
CN1CCN(C[C@@H]2CN(C(=O)c3ccccc3C#N)C[C@@H]2CO)CC1 | -24.7
CCN(CC)C(=O)c1c(Cl)cnn1CC | -12.3
Cc1cccc(CN2CCC(N(C)Cc3nnc(C4CC4)n3C)C2)c1 (stereo not given) | -6.04
CN(C)c1cc(C(=O)N2CCCN(c3cccnn3)CC2)ccn1 | -8.19
Cc1cc(OCC(=O)NS(=O)(=O)c2cccnc2)ccc1Cl | 0.544
Cc1ccc(-c2noc(CN3CCc4cncnc4C3)n2)cc1 | 1.04
COc1cc(Cl)ccc1C(=O)N1CCCC(c2cc(C)[nH]n2)C1 (stereo not given) | 72.5
CC(C)c1nccn1C1CCCN(C(=O)c2cnc[nH]2)C1 (stereo not given) | -0.808
Nc1nc(CN2CCOC(Cn3cncn3)C2)nc2ccccc12 (stereo not given) | -0.734
c1ccc(OCCCNCCn2cccn2)cc1 | -5.46
O=C(NCCNc1cnccn1)C1CCN(C(=O)N2CCCC2)CC1 | -0.577

SMILES | cytotoxicity at 10 µM [%]
CC(C(=O)N1CCN(c2cnccn2)CC1)n1cncn1 (stereo not given) | 8.37
CC(NC(=O)CN(C)S(C)(=O)=O)c1nnc2n1CCCCC2 (stereo not given) | -10.2
CCc1nc(C2CCCN(C(=O)c3ccc4c(c3)nnn4C)C2)no1 (stereo not given) | -3.3
COCCc1noc(CNCC2CCCN2c2cccnn2)n1 (stereo not given) | 4.33
Cn1cnnc1C1CCCN(C(=O)NCCOc2ccccc2)C1 (stereo not given) | 7.48
Cc1ccc(CN(Cc2[nH]cnc2C)C2CC(C)(C)NC(C)(C)C2)o1 | -3.3
COc1ccc(CC(=O)N2CC[C@@H](OC)[C@@H]2Cc2cccnc2)cc1 | 8.48
CN(C)C[C@H]1OC[C@@H]2CCN(S(=O)(=O)c3cccs3)C[C@@H]21 | 3.04
Cn1cc(CN2CCC3(CC2)CCN(C(=O)c2cscn2)C3)cn1 | -2.45
CCN1CC2(CC1=O)CN(Cc1ccncc1)CCN(C(=O)C(C)C)C2 (stereo not given) | -0.182
Cc1cc(CN2CC[C@H]3[C@H]2CCN3CC(=O)N(C)C)oc1C | -5.6
O=S(=O)(c1cccnc1)N1C[C@H]2CCC[C@@]2(COc2ccccn2)C1 | 7.05
c1cc(CN2CCO[C@H]3[C@H](OCCN4CCCC4)CC[C@@H]32)ccn1 | -1.95
O=C([C@@H]1CSCN1)N1CC2(CCNCC2)c2cc(Cl)ccc21 | 4.33
COCCN1CCC2(CCN(Cc3ccc(OC)cc3)CC2)C1=O | 2.88
CN(Cc1ccco1)[C@@H]1CN(CC2CCOCC2)C[C@@H]2CCCO[C@@H]21 | -71.1
CCCN1CCC[C@]2(CCC(=O)N2Cc2ccncc2)[C@H]1CC | -1.16
Cn1cnc2c(-c3ccccc3)nc(C3CCNCC3)cc21 | -109
COCCCNC(=O)c1cc(-c2cnc(N3CCOCC3)nc2)cn1C | -69.8
Cc1ccc(CN2CC[C@H]3C[C@H](C(=O)N4CCCO4)O[C@@H]3C2)o1 | 7.11
CCN(C)c1ncnc2c1CCN(Cc1ccncc1)CC2 | -10.7
Cc1cnn(CCC(=O)N2C[C@@H]3CC[C@H]2CN(CC(=O)N(C)C)C3)c1 | -10
